The subject of one assay is CHO. The assay is described as follows: Concentration required to inhibit tumor growth in CHO cells. The format is functional, cell-based. The settings on record: Cricetulus griseus. The procedure, abridged:
(§1)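 SRB assay. Cells were exposed to compound at 0–100 µM for 96 h, then fixed with 10% trichloroacetic acid, washed five times with water, air dried overnight and stained with SRB. Protein-bound dye was read at 540 nm.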

The subject of assay [1] is DU-145. In words: Concentration required to inhibit proliferation of DU-145 prostate cancer cell lines; NA denotes not active. Type of assay: functional, cell-based, Homo sapiens. The method, boiled down:
as §1

Assay [2] in a line: Concentration required to inhibit proliferation of TSU prostate cancer cell lines; NA denotes not active. Type of assay: functional, cell-based, Homo sapiens. The method, boiled down:
as §1

A short description of assay [3]: Concentration required to inhibit tumor growth in RH7777 cells. Type of assay: functional, cell-based. The procedure, abridged: as §1
Assay [4] has as its system PC-3. The assay is described as follows: Concentration required to inhibit proliferation of PC-3 prostate cancer cell lines; NA denotes not active. Type of assay: functional, cell-based, Homo sapiens. The procedure, abridged:
as §1

Assay [5] relates to LNCaP. The assay is described as follows: Concentration required to inhibit proliferation of LNCaP prostate cancer cell lines; NA denotes not active. Type of assay: functional, cell-based, Homo sapiens. The procedure, abridged:
as §1

Assay [6] is described as follows: Concentration required to inhibit proliferation of PPC-1 prostate cancer cell lines. Type of assay: functional, cell-based. The settings on record: Homo sapiens. The method, boiled down: as §1
Assay [7] relates to LNCaP. In words: Concentration required to inhibit proliferation of LNCaP prostate cancer cell lines. The format is functional, cell-based. The conditions noted are these: Homo sapiens. The method, boiled down:
as §1

Assay [8] has as its system DU-145. The assay is described as follows: Concentration required to inhibit proliferation of DU-145 prostate cancer cell lines. Type of assay: functional, cell-based. The conditions noted are these: Homo sapiens. The procedure, abridged:
as §1

Assay [9] relates to PC-3. The assay is described as follows: Concentration required to inhibit proliferation of PC-3 prostate cancer cell lines. The format is functional, cell-based. The settings on record: Homo sapiens. The method, boiled down:
as §1

Assay [10] in a line: Concentration required to inhibit proliferation of TSU prostate cancer cell lines. The conditions noted are these: Homo sapiens. The format is functional, cell-based. The procedure, abridged:
as §1

Where only a bound is given, the exact number is not on record here.

As usually defined, the IC50 is the concentration that inhibits the measured activity by half. Lower therefore signals greater potency in that assay.

On to `CCCCCCCC/C=C/CCCCCCCCC(=O)NCCO`, for which the IC50 was above 20 µM in the assay with CHO; “Not Active” in the assay on DU-145 [1]; “Not Active” in [2]; above 20 µM in [3]; “Not Active” with PC-3 [4]; “Not Active” in the assay with LNCaP [5]. In assay [6], this compound yielded an IC50 above 20 µM.
Consider `O=c1[nH]cc(F)c(=O)[nH]1` [FLUOROURACIL], for which the IC50 in the assay on LNCaP [7] turned out to be 4.9 µM.
Take `CCCCCCCC/C=C/CCCCCCCCC(=O)NCCOP(=O)(O)O`: the IC50 in the assay with CHO is above 50 µM; in the assay on DU-145 [8], above 50 µM; in [3], above 50 µM; in the assay with LNCaP [5], “Not Active”; in the assay on PC-3 [9] it was above 50 µM; in assay [6] it was 50 µM. This compound returned an IC50 in [10] above 50 µM.
Regarding `CCCCCCCC/C=C/CCCCCCCCNC(=O)[C@@H](N)CO`, the IC50 with CHO was 5.2 µM; with DU-145 [8] it was 6.9 µM; in assay [3] it was 6.8 µM; with PC-3 [9], 5.9 µM; in the assay on LNCaP [7] it was 6.6 µM; in assay [6], 5.1 µM. This compound had an IC50 in assay [10] of 5.5 µM.
Consider `CCCCCCCCNC(=O)[C@H](CO)NC(=O)CCCCCCC`, for which the IC50 in the assay with CHO was above 100 µM; in the assay on DU-145 [8] it was above 100 µM; with PC-3 [9], 81.5 µM; in the assay with LNCaP [7], above 100 µM; in assay [6], 81.2 µM; in assay [10], 93.8 µM.

The values above are taken from ChEMBL document CHEMBL1137876, “Synthesis and biological evaluation of novel cytotoxic phospholipids for prostate cancer” (Bioorg Med Chem Lett, 2004).
